Experimental data published in PubChem BioAssay.
Results filed as inconclusive are left out.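 Rule for the calls, unless noted: active = viability increase at or above a cutoff of the median across tested compounds plus 3 SD (cut at about 8.5% in these data, passing the limit was not always enough); inconclusive = some gains above the cutoff, reason not given; inactive = the rest.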

Tests used:
[1] = S. cerevisiae growth inhibition in permissive medium (OD615), pilot counter-assay for S. cerevisiae lifespan shortening project, permissive growth control (AID 705;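 active = growth inhibition above 25% in both replicates, a cutoff set 3 SD above the mean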); conditions: OD615, 24 h, at 10 µM, stronger effect = higher value
Method in brief: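 System: engineered DeaD yeast; Medium: permissive raffinose/galactose medium; Compound dosing: 10 µM single dose, 0.25% DMSO; Incubation: 4 h cell pre-growth, 24 h exposure at 30 °C; Technique: OD at 615 nm; Evaluation: growth inhibition from lowered OD615 after 24 h.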

[2] = S. cerevisiae growth inhibition in restrictive medium, OD615, pilot screen, restrictive growth control, yeast lifespan reduction project (AID 706;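 active = growth inhibition above a set limit, 3 SD over mean compound inhibition, in both replicates, cut at about 43% in these data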;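 note: modified DeaD lifespan yeast strain shifted to restrictive glucose medium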); conditions: OD615, 48 h, at 10 µM, stronger effect = higher value
Method in brief: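 Material: modified S. cerevisiae; buffer or medium: CSMM-D glucose medium; doses: one concentration, 10 µM final, 0.25% DMSO; incubation: 48 h compound exposure at 30 °C; detection: optical density at 615 nm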

[3] = doxorubicin toxicity protection in MRP-1 cells – H69AR cells, CellTiter-Glo, duplicate, MRP-1 activator project, pilot screen (AID 807); conditions: H69AR viability with doxorubicin, CellTiter-Glo luminescence; at 10 µM; stronger effect = higher value;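 note: compound pretreatment 18-22 h then 72 h combined with doxorubicin; 0% = doxorubicin alone and 100% = vehicle without doxorubicin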
[4] = viability of HCT116 without oncogenic beta-catenin – human colon tumor cells, pilot screen (AID 823;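 active = cell viability at or below a set limit in both duplicate runs, the limit being the all-compound median minus 4 SD, cut at about 23% in these data, passing the limit was not always enough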;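 note: 0% = wells killed by 20 µM Hyamine and 100% = untreated DMSO cell wells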); conditions: HCT116 beta-catenin knockout viability, CellTiter-Glo, 60 h; at 10 µM; stronger effect = lower value
[5] = viability of PTEN-null HCT116 cells – cell-based, HCT116 clonal line, CellTiter-Glo, pilot screen (AID 824;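 active = viability at or below 27.92% in each of two runs, the all-compound median minus 4 SD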;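 note: 0% = 20 µM Hyamine control and 100% = vehicle cell control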); conditions: HCT116 PTEN-deleted viability, 60 h, at 10 µM, stronger effect = lower value
[6] = RAM pathway blockade in budding yeast – dse1pr::URA3 reporter, 5-FOA selection, pilot screen (AID 869;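 active = inhibition over a set limit, the all-compound mean plus 3 SD, in both replicate runs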;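 note: 0% = DMSO wells with no growth and 100% = 10 µM 1-NA-PP1 with full growth; RAM network block rescues cells from 5-FOA so hits raise OD615 growth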); conditions: S. cerevisiae dse1pr::URA3 5-FOA growth, OD615, 2 d; at 10 µM; stronger effect = higher value; strain carries analog-sensitive mutant Cbk1 kinase
[7] = RAM signaling pathway blockade in yeast – S. cerevisiae, Pdr1DBD-CYC8 efflux-inhibited sensitized strain, primary screen (AID 1298;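 active = RAM network inhibition above 8.4% in each of two replicates, 3 SD over the compound average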;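 note: 0% = DMSO untreated cells without growth and 100% = 10 µM 1-NA-PP1 full growth; higher means more yeast growth rescued from 5-FOA killing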); conditions: S. cerevisiae cbk1-as DSE1-URA3 strain, 5-FOA growth OD615, 2 d; at 50 µM; stronger effect = higher value

COc1ccc2nc(NC(=O)C3CCCN3S(=O)(=O)c3ccc(C)cc3)sc2c1 (stereo not given)
inactive: growth inhibition [1] -6.88% | growth inhibition [2] -4% | viability increase [3] -1.48% | viability [4] 69.3% | viability [5] 72% | inhibition [6] 1.23% | RAM network inhibition [7] 6.79%

Cc1ccc(N(C(C)C(=O)O)S(=O)(=O)c2c(C)[nH]c(=O)[nH]c2=O)cc1 (stereo not given)
inactive: growth inhibition [1] 1.15% | growth inhibition [2] 11.8% | viability increase [3] -0.92% | viability [4] 102% | viability [5] 94.5% | inhibition [6] 0.555% | RAM network inhibition [7] -0.47%

COC(=O)c1ccc(OCC(O)CN(CC(C)C)CC(C)C)cc1 (stereo not given)
inactive: growth inhibition [1] -3.55% | growth inhibition [2] -4.33% | viability increase [3] -1.4% | viability [4] 76.1% | viability [5] 86.4% | inhibition [6] 1.47% | RAM network inhibition [7] 2.82%

CCOC(=O)c1ccccc1Nc1cc(C)nc2nc(C)nn12
inactive: growth inhibition [1] -4.38% | growth inhibition [2] 9.16% | viability increase [3] -5.14% | viability [4] 97.6% | viability [5] 93% | inhibition [6] 1.52% | RAM network inhibition [7] 1.2%

COc1ccc(N2CCN(c3cc(=O)n(Cc4ccc(F)cc4)c(=O)[nH]3)CC2)cc1
inactive: growth inhibition [1] -4.88% | growth inhibition [2] 1.23% | viability increase [3] -2.97% | viability [4] 92.9% | viability [5] 86.3% | inhibition [6] 0.215% | RAM network inhibition [7] 9.17%

Cc1ccc2c(c1)c1c(n2CC(O)CN2C(=O)CNC2=O)C(=O)CCC1 (stereo not given)
inactive: growth inhibition [1] 3.38% | growth inhibition [2] 7.05% | viability increase [3] 4.52% | viability [4] 101% | viability [5] 101% | inhibition [6] 1.74% | RAM network inhibition [7] 3.57%

Cn1c(SCc2nc(-c3ccc(Cl)cc3)no2)nnc1-c1ccco1
inactive: growth inhibition [1] -8.54% | growth inhibition [2] -0.675% | viability increase [3] -2.85% | viability [4] 90.6% | viability [5] 85.6% | inhibition [6] 2.02% | RAM network inhibition [7] 6.31%

COc1ccc(CNC(=O)C2CCN(S(=O)(=O)c3cccc4cccnc34)CC2)cc1
inactive: growth inhibition [1] -9.14% | growth inhibition [2] 3.15% | viability increase [3] 0.11% | viability [4] 99.9% | viability [5] 92.2% | inhibition [6] 2.6% | RAM network inhibition [7] 2.66%

Cc1onc(-c2ccccc2Cl)c1C(=O)NCCN1Cc2ccccc2C1=O
inactive: growth inhibition [1] -0.695% | growth inhibition [2] 4.3% | viability increase [3] -4.11% | viability [4] 102% | viability [5] 90.5% | inhibition [6] 0.375% | RAM network inhibition [7] 0.31%

CC1(C)C(=O)OC(c2cc(Br)ccc2O)C(C)(C)C1=O (stereo not given)
inactive: growth inhibition [1] -8.82% | growth inhibition [2] -1.84% | viability increase [3] -2.35% | viability [4] 90.2% | viability [5] 82.1% | inhibition [6] -0.355% | RAM network inhibition [7] 4.3%

Nc1nc(-c2ccc3c(c2)CCCC3)cs1
inactive: growth inhibition [1] 2.05% | growth inhibition [2] 29.1% | viability increase [3] -0.58% | viability [4] 86.2% | viability [5] 88.2% | inhibition [6] 0.275% | RAM network inhibition [7] 2.64%

COc1ccc(CN2CCCCC2c2cccnc2)c(OC)c1C (stereo not given)
inactive: growth inhibition [1] -1.37% | growth inhibition [2] 0.92% | viability increase [3] -2.86% | viability [4] 92.1% | viability [5] 99% | inhibition [6] 1.25% | RAM network inhibition [7] 1.37%

O=C(Cn1nc(C(=O)O)c2ccccc2c1=O)NCC1CCCO1 (stereo not given)
inactive: growth inhibition [1] -4.73% | growth inhibition [2] -13.3% | viability increase [3] -0.44% | viability [4] 103% | viability [5] 102% | inhibition [6] 1.71% | RAM network inhibition [7] 6.89%

CC(=NCc1ccccc1)C1=C(O)COC1=O
inactive: growth inhibition [1] 5.52% | growth inhibition [2] 8.4% | viability increase [3] -1.47% | viability [4] 100% | viability [5] 92.7% | inhibition [6] 1.06% | RAM network inhibition [7] 4.28%

C1=C(N2CCOCC2)/C(=C/c2nc3ccccc3[nH]2)CC1
inactive: growth inhibition [1] -10.4% | growth inhibition [2] 19.2% | viability increase [3] -4.25% | viability [4] 78.9% | viability [5] 82.1% | inhibition [6] 0.41% | RAM network inhibition [7] 2.44%

Cc1ccccc1NCN1C(=O)C2C3C=CC(C3)C2C1=O (stereo not given)
inactive: growth inhibition [1] -11.2% | growth inhibition [2] -18.2% | viability increase [3] -2.43% | viability [4] 86% | viability [5] 96.2% | inhibition [6] 3.66% | RAM network inhibition [7] 0.48%

O=C1C(=O)N(CCO)C(c2ccccc2)/C1=C(\O)c1ccccc1 (stereo not given)
inactive: growth inhibition [1] -18.6% | growth inhibition [2] -8.67% | viability increase [3] 0.49% | viability [4] 99.7% | viability [5] 101% | inhibition [6] 1.29% | RAM network inhibition [7] 0.42%

Cc1ccc(C(=O)CSc2nnc(-c3cccs3)n2C)o1
inactive: growth inhibition [1] 1.85% | growth inhibition [2] 28.1% | viability increase [3] -3.5% | viability [4] 108% | viability [5] 108% | inhibition [6] 0.5% | RAM network inhibition [7] 3.7%

O=C(Sc1nnc(-c2ccccc2)o1)N1c2ccccc2Sc2ccccc21
inactive: growth inhibition [1] 15.4% | growth inhibition [2] 21.9% | viability increase [3] -4.17% | viability [4] 85.1% | viability [5] 89.7% | inhibition [6] 2.49% | RAM network inhibition [7] 3.79%

COc1cccc(C2CC(c3ccccc3C)n3nc(N)nc3N2)c1 (stereo not given)
inactive: growth inhibition [1] -7.81% | growth inhibition [2] 7.97% | viability increase [3] -2.32% | viability [4] 107% | viability [5] 86.5% | inhibition [6] 0.35% | RAM network inhibition [7] 8.21%

O=C(Nc1ccc(OC(F)(F)F)cc1)c1cnc2n(c1=O)CCS2
inactive: growth inhibition [1] -14.9% | growth inhibition [2] -1.33% | viability increase [3] 2.36% | viability [4] 89.9% | viability [5] 79.1% | inhibition [6] 3.13% | RAM network inhibition [7] 4.63%

Cc1cc(C)n(C(CC(=O)N2CCc3ccccc3C2)C(=O)O)n1 (stereo not given)
inactive: growth inhibition [1] -3.07% | growth inhibition [2] -0.04% | viability increase [3] 0.01% | viability [4] 102% | viability [5] 95.5% | inhibition [6] 0% | RAM network inhibition [7] 5.81%

O=C(Nc1nccs1)C12CC3CC(C1)CC(C(=O)Nc1nccs1)(C3)C2
inactive: growth inhibition [1] 1.86% | growth inhibition [2] 28.3% | viability increase [3] -2.85% | viability [4] 75.3% | viability [5] 78.7% | inhibition [6] 1.25% | RAM network inhibition [7] 2.5%

CC(C)CC(NS(=O)(=O)c1ccc2c(c1)oc(=O)n2C)C(=O)NC1CCCc2ccccc21 (stereo not given)
inactive: growth inhibition [1] 0.005% | growth inhibition [2] -5.15% | viability increase [3] -6.23% | viability [4] 76.8% | viability [5] 71.8% | inhibition [6] 1.38% | RAM network inhibition [7] 6.99%

Cc1csc(=N)n1-c1ccc(Cl)cc1
inactive: growth inhibition [1] -6.4% | growth inhibition [2] -7.49% | viability increase [3] 0.86% | viability [4] 82.5% | viability [5] 80.7% | inhibition [6] 1.35% | RAM network inhibition [7] 9.58%
